Test results reported in ChEMBL document CHEMBL1275556, “High prevalence of plasmid-mediated quinolone resistance genes qnr and aac(6')-Ib-cr in clinical isolates of Enterobacteriaceae from nine teaching hospitals in China” (2008).
≈ marks a conversion by molar mass, not a printed value.

Columns and labels:
[1] = tested on: Klebsiella pneumoniae; assay: Antimicrobial activity against aac(6')-Ib-cr-positive Klebsiella pneumoniae SY26T harboring wild-type GyrA, ParC, GyrB and qnrB genes by agar dilution method; format: functional
Summary of the method: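 Transconjugants were made by conjugating a qnr/aac(6')-Ib-cr donor with azide-resistant E. coli J53. MICs were read by CLSI agar dilution (M7-A7) and interpreted per M100-S17.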

[2] = tested on: Citrobacter freundii; assay: Antimicrobial activity against aac(6')-Ib-cr-positive Citrobacter freundii JN1 harboring GyrA T83I, ParC S80I mutant, wild-type GyrB and qnrA genes by agar dilution method; format: functional
Summary of the method: (§1)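 MICs were determined by the CLSI agar dilution method (M7-A7) and interpreted against CLSI M100-S17 breakpoints.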

[3] = tested on: Citrobacter freundii; assay: Antimicrobial activity against aac(6')-Ib-cr-positive Citrobacter freundii TJ15 harboring GyrA T83I, ParC S80I mutant, wild-type GyrB, qnrB genes by agar dilution method; format: functional; summary of the method: as §1
[4] = tested on: Klebsiella pneumoniae; assay: Antimicrobial activity against aac(6')-Ib-cr-positive Klebsiella pneumoniae WH99 harboring wild-type GyrA, ParC, GyrB and qnrB genes by agar dilution method; format: functional
Summary of the method: (§2)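 MICs were determined on clinical isolates by CLSI agar dilution (M7-A7) and interpreted against CLSI M100-S17 breakpoints.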

[5] = tested on: Citrobacter freundii; assay: Antimicrobial activity against aac(6')-Ib-cr-positive Citrobacter freundii JS33 harboring GyrA T83I mutant, wild-type ParC, GyrB, qnrA and qnrB genes by agar dilution method; format: functional; summary of the method: as §1
[6] = tested on: Klebsiella pneumoniae; assay: Antimicrobial activity against aac(6')-Ib-cr-positive Klebsiella pneumoniae GZ40T harboring qnrB gene by agar dilution method
[7] = tested on: Citrobacter freundii; assay: Antimicrobial activity against aac(6')-Ib-cr-positive Citrobacter freundii PU55T harboring wild-type GyrA, ParC, GyrB and qnrA genes by agar dilution method
[8] = tested on: Klebsiella pneumoniae; assay: Antimicrobial activity against aac(6')-Ib-cr-negative Klebsiella pneumoniae SY22T harboring qnrS gene by agar dilution method; format: functional; summary of the method: as §1
[9] = tested on: Citrobacter freundii; assay: Antimicrobial activity against aac(6')-Ib-cr-negative Citrobacter freundii JN64 harboring GyrA T83I, wild-type ParC, GyrB and qnrA genes by agar dilution method; format: functional; summary of the method: as §1
[10] = tested on: Klebsiella pneumoniae; assay: Antimicrobial activity against aac(6')-Ib-cr-positive Klebsiella pneumoniae GZ40 harboring GyrA S83I, ParC S80I mutant, wild-type GyrB and qnrB genes by agar dilution method; format: functional; summary of the method: as §1
[11] = tested on: Klebsiella pneumoniae; assay: Antimicrobial activity against aac(6')-Ib-cr-positive Klebsiella pneumoniae JN41T harboring qnrB gene by agar dilution method; format: functional
Summary of the method: (§3)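 Transconjugants were made by conjugating a qnr/aac(6')-Ib-cr donor with azide-resistant E. coli J53. Selection used Trypticase soy agar with sodium azide 150 µg/ml and sulfamethoxazole 180 µg/ml. […] MICs were read by CLSI agar dilution (M7-A7) and interpreted per M100-S17.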

[12] = tested on: Citrobacter freundii; assay: Antimicrobial activity against aac(6')-Ib-cr-positive Citrobacter freundii PU55 harboring GyrA T83I, ParC S80I mutant, wild-type GyrB, qnrA genes by agar dilution method; format: functional; summary of the method: as §1
[13] = tested on: Klebsiella pneumoniae; assay: Antimicrobial activity against aac(6')-Ib-cr-positive Klebsiella pneumoniae JN41 harboring GyrA S83I, ParC S80I mutant, wild-type GyrB and qnrB genes by agar dilution method; format: functional; summary of the method: as §2
[14] = tested on: Klebsiella pneumoniae; assay: Antimicrobial activity against aac(6')-Ib-cr-positive Klebsiella pneumoniae WH99T harboring qnrB gene by agar dilution method; format: functional; summary of the method: as §3
[15] = tested on: Klebsiella pneumoniae; assay: Antimicrobial activity against aac(6')-Ib-cr-positive Klebsiella pneumoniae JN132T harboring qnrB gene by agar dilution method; format: functional; summary of the method: as §3
[16] = tested on: Citrobacter freundii; assay: Antimicrobial activity against aac(6')-Ib-cr-positive Citrobacter freundii JS33T harboring qnrA gene by agar dilution method; format: functional; summary of the method: as §1
[17] = tested on: Klebsiella pneumoniae; assay: Antimicrobial activity against aac(6')-Ib-cr-negative Klebsiella pneumoniae SY22 harboring GyrA S83I, ParC S80I mutant, wild-type GyrB and qnrS genes by agar dilution method; format: functional; summary of the method: as §1
[18] = tested on: Citrobacter freundii; assay: Antimicrobial activity against aac(6')-Ib-cr-positive Citrobacter freundii JN1T by agar dilution method; format: functional; summary of the method: as §1
[19] = tested on: Klebsiella pneumoniae; assay: Antimicrobial activity against aac(6')-Ib-cr-positive Klebsiella pneumoniae JN132 harboring GyrA S83I, ParC S80I mutant, wild-type GyrB and qnrB genes by agar dilution method; format: functional; summary of the method: as §2
[20] = tested on: Klebsiella pneumoniae; assay: Antimicrobial activity against aac(6')-Ib-cr-positive Klebsiella pneumoniae SY26 harboring GyrA S83I, ParC S80I mutant, wild-type GyrB and qnrB genes by agar dilution method; format: functional; summary of the method: as §2
[21] = tested on: Escherichia coli; assay: Antimicrobial activity against aac(6')-Ib-cr-positive Escherichia coli FJ3 harboring GyrA S83L, ParC S80R mutant, wild-type GyrB and qnrB genes by agar dilution method; format: functional; summary of the method: as §1
[22] = tested on: Escherichia coli; assay: Antimicrobial activity against aac(6')-Ib-cr-negative Escherichia coli PU12 harboring GyrA S83L mutant, wild-type GyrB, ParC and qnrS genes by agar dilution method; format: functional; summary of the method: as §1
[23] = tested on: Citrobacter freundii; assay: Antimicrobial activity against aac(6')-Ib-cr-negative Citrobacter freundii JN64T harboring qnrA gene by agar dilution method; format: functional; summary of the method: as §1
[24] = tested on: Escherichia coli; assay: Antimicrobial activity against aac(6')-Ib-cr-negative Escherichia coli PU12T harboring wild-type GyrA, GyrB, ParC and qnrS genes by agar dilution method; format: functional; summary of the method: as §1
[25] = tested on: Escherichia coli; assay: Antimicrobial activity against aac(6')-Ib-cr-positive Escherichia coli FJ3T harboring wild-type GyrA, ParC, GyrB and qnrB genes by agar dilution method
[26] = tested on: Enterobacter cloacae; assay: Antimicrobial activity against aac(6')-Ib-cr-negative Enterobacter cloacae FJ67T harboring qnrS gene by agar dilution method; format: functional
[27] = tested on: Enterobacter cloacae; assay: Antimicrobial activity against aac(6')-Ib-cr-negative Enterobacter cloacae SH39T harboring qnrA gene by agar dilution method; format: functional
[28] = tested on: Enterobacter cloacae; assay: Antimicrobial activity against aac(6')-Ib-cr-positive Enterobacter cloacae FJ63T harboring qnrS gene by agar dilution method; format: functional
[29] = tested on: Enterobacter cloacae; assay: Antimicrobial activity against aac(6')-Ib-cr-negative Enterobacter cloacae GZ47 harboring qnrB and qnrS genes by agar dilution method; format: functional
[30] = tested on: Enterobacter cloacae; assay: Antimicrobial activity against aac(6')-Ib-cr-negative Enterobacter cloacae FJ61 harboring GyrA S83I, GyrA D87A, ParC S80I mutant, wild-type GyrB and qnrS genes by agar dilution method; format: functional
[31] = tested on: Enterobacter cloacae; assay: Antimicrobial activity against aac(6')-Ib-cr-negative Enterobacter cloacae GZ51 harboring qnrA gene by agar dilution method; format: functional
[32] = tested on: Enterobacter cloacae; assay: Antimicrobial activity against aac(6')-Ib-cr-negative Enterobacter cloacae SH39 harboring GyrA S83I, ParC S80I mutant, wild-type GyrB and qnrA genes by agar dilution method; format: functional
[33] = tested on: Enterobacter cloacae; assay: Antimicrobial activity against aac(6')-Ib-cr-positive Enterobacter cloacae FJ63 harboring GyrA S83I, GyrA D87A, ParC S80I mutant, wild-type GyrB and qnrS genes by agar dilution method; format: functional
[34] = tested on: Enterobacter cloacae; assay: Antimicrobial activity against aac(6')-Ib-cr-negative Enterobacter cloacae GZ51T harboring qnrA gene by agar dilution method; format: functional
[35] = tested on: Citrobacter freundii; assay: Antimicrobial activity against aac(6')-Ib-cr-positive Citrobacter freundii TJ15T harboring wild-type GyrA, ParC, GyrB genes by agar dilution method; format: functional; summary of the method: as §1
[36] = tested on: Enterobacter cloacae; assay: Antimicrobial activity against aac(6')-Ib-cr-negative Enterobacter cloacae FJ61T harboring qnrS gene by agar dilution method; format: functional
[37] = tested on: Enterobacter cloacae; assay: Antimicrobial activity against aac(6')-Ib-cr-negative Enterobacter cloacae FJ67 harboring […] and qnrS genes by agar dilution method; format: functional
[38] = tested on: Enterobacter cloacae; assay: Antimicrobial activity against aac(6')-Ib-cr-negative Enterobacter cloacae GZ47T harboring qnrB gene by agar dilution method; format: functional
[39] = tested on: Enterobacter cloacae; assay: Antimicrobial activity against aac(6')-Ib-cr-negative Enterobacter cloacae WH42 harboring wild-type GyrA, ParC, GyrB and qnrA genes by agar dilution method; format: functional
[40] = tested on: Enterobacter cloacae; assay: Antimicrobial activity against aac(6')-Ib-cr-negative Enterobacter cloacae WH42T harboring qnrA gene by agar dilution method; format: functional

SMILES	MIC [1] [µg/mL]	MIC [2] [µg/mL]	MIC [3] [µg/mL]	MIC [4] [µg/mL]	MIC [5] [µg/mL]	MIC [6] [µg/mL]	MIC [7] [µg/mL]	MIC [9] [µg/mL]	MIC [10] [µg/mL]	MIC [11] [µg/mL]	MIC [12] [µg/mL]	MIC [13] [µg/mL]	MIC [14] [µg/mL]	MIC [15] [µg/mL]	MIC [16] [µg/mL]	MIC [17] [µg/mL]	MIC [18] [µg/mL]	MIC [19] [µg/mL]	MIC [20] [µg/mL]	MIC [21] [µg/mL]	other results
O=C(O)c1cn(C2CC2)c2cc(N3CCNCC3)c(F)cc2c1=O [CIPROFLOXACIN]	0.5 (≈ 1.51 µM)	> 32	16 (≈ 48.3 µM)	2 (≈ 6.04 µM)	4 (≈ 12.1 µM)	1 (≈ 3.02 µM)	1 (≈ 3.02 µM)	8 (≈ 24.1 µM)	> 32	0.5 (≈ 1.51 µM)	> 32	> 32	1 (≈ 3.02 µM)	1 (≈ 3.02 µM)	0.5 (≈ 1.51 µM)	> 32	1 (≈ 3.02 µM)	> 32	> 32		MIC [8]: 0.5 µg/mL (≈ 1.51 µM)
CO/N=C(\C(=O)N[C@@H]1C(=O)N2C(C(=O)[O-])=C(C[N+]3(C)CCCC3)CS[C@H]12)c1csc(N)n1				2 (≈ 4.16 µM)	0.25 (≈ 0.52 µM)					1 (≈ 2.08 µM)	1 (≈ 2.08 µM)	2 (≈ 4.16 µM)	1 (≈ 2.08 µM)	2 (≈ 4.16 µM)		1 (≈ 2.08 µM)	1 (≈ 2.08 µM)	2 (≈ 4.16 µM)	0.5 (≈ 1.04 µM)	8 (≈ 16.6 µM)	MIC [22]: 2 µg/mL (≈ 4.16 µM); MIC [23]: 4 µg/mL (≈ 8.32 µM); MIC [24]: 2 µg/mL (≈ 4.16 µM); MIC [25]: 4 µg/mL (≈ 8.32 µM)
C[C@H]1COc2c(N3CCN(C)CC3)c(F)cc3c(=O)c(C(=O)O)cn1c23.C[C@H]1COc2c(N3CCN(C)CC3)c(F)cc3c(=O)c(C(=O)O)cn1c23.O [LEVOFLOXACIN]	0.25	16	4		2	0.25	0.25	8	> 32	0.25	32	> 32	0.25	0.25	0.25	> 32	0.25	8	32	4	MIC [26]: 1 µg/mL; MIC [27]: 0.5 µg/mL; MIC [28]: 0.5 µg/mL; MIC [22]: 4 µg/mL; MIC [29]: 2 µg/mL; MIC [23]: 0.5 µg/mL; MIC [30]: > 32 µg/mL; MIC [31]: 0.5 µg/mL; MIC [32]: 32 µg/mL; MIC [33]: > 32 µg/mL; MIC [34]: 0.25 µg/mL; MIC [35]: 0.5 µg/mL; MIC [36]: 0.5 µg/mL; MIC [37]: 8 µg/mL; MIC [38]: 0.25 µg/mL; MIC [39]: 2 µg/mL; MIC [40]: 0.25 µg/mL; MIC [25]: 0.25 µg/mL
